Laboratory results: ChEMBL document CHEMBL1129983, “Synthesis and structure-activity relationships of carboxylated chalcones: a novel series of CysLT1 (LTD4) receptor antagonists” (J Med Chem, 1997)

molecular target: T1, Cysteinyl leukotriene receptor 1 (Cavia porcellus) (UniProt Q2NNR5); assay: Percent inhibition against Cysteinyl leukotriene D4 receptor in guinea pig lung membranes using [3H]LTD4 4 at 10 e-5 M; assay type: cell membranes; conditions: Membrane
T1 sequence (whole entry): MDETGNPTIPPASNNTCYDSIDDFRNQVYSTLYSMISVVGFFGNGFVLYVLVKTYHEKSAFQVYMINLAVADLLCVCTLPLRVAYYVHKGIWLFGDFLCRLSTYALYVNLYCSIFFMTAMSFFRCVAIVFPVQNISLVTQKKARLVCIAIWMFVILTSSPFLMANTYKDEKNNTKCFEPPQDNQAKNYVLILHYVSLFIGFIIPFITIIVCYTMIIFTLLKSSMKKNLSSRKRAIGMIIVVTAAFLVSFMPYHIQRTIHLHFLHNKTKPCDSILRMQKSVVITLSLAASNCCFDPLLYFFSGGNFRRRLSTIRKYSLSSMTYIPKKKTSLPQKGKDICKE
Method in brief: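 Same [3H]LTD4 (0.2 nM) filtration binding with guinea pig lung membranes, PIPES pH 7.5, 22 °C, 30 min. Percent inhibition = (maximum binding − counts at highest drug concentration) / maximum binding × 100.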

**Q.** With `O=C(O)c1ccc(O)c(C(=O)/C=C/c2ccc(OCc3ccccc3)cc2)c1` as the molecule, how does the inhibition read?
**A.** 23%

**Q.** With `N#Cc1ccc(C(=O)/C=C/c2ccc(OCc3ccc4ccccc4n3)cc2)cc1` as the molecule, how does the inhibition read?
**A.** 9%

**Q.** `N#Cc1ccc(O)c(C(=O)/C=C/c2cccc(OCc3ccc4ccccc4n3)c2)c1` was tested. Which inhibition did it give?
**A.** 38%

**Q.** Which inhibition does the source give for `CCCCOc1ccc(C(=O)O)cc1C(=O)/C=C/c1ccc(OCc2ccc3ccccc3n2)cc1` here?
**A.** 42%

**Q.** How did the inhibition turn out when `O=C(O)c1ccc(O)c(C(=O)/C=C/c2ccccc2OCc2ccc3ccccc3n2)c1` was run?
**A.** 18%

**Q.** Which inhibition does the source give for `N#Cc1ccc(C(=O)/C=C/c2cccc(OCc3ccc4ccccc4n3)c2)cc1` here?
**A.** 7%

**Q.** For `O=C(O)c1ccc(O)c(C(=O)/C=C/c2ccccc2OCc2ccccc2)c1`, which inhibition is on record?
**A.** 0%

**Q.** `O=C(/C=C/c1ccc(OCc2ccc3ccccc3c2)cc1)c1cc(-c2nn[nH]n2)ccc1O` was tested. Which inhibition did it give?
**A.** 4%

**Q.** `CCOC(=O)c1ccc(O)c(C(=O)/C=C/c2ccc(OCc3ccc4ccccc4n3)cc2)c1` was tested. Which inhibition did it give?
**A.** 16%

test system: Cavia porcellus; assay: Inhibition of LTD4 induced increase of vascular permeability after injection of 10 ng/site at […] intraperitoneally; assay type: functional; conditions: not given

**Q.** How did the Inhibition turn out when `O=C(Nc1cccc2c(=O)cc(-c3nnn[nH]3)oc12)c1ccc(OCCCCc2ccccc2)cc1` was run?
**A.** 100%

test system: Cavia porcellus; assay: Inhibition of LTD4 induced increase of vascular permeability after injection of 10 ng/site at 10 mg/kg intraperitoneally; assay type: functional; conditions: ip, route intraperitoneal
Method in brief: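 Male Hartley guinea pigs (~300 g), fasted 24 h with water available, dosed ip at 10 mg/kg in 0.5% carboxymethylcellulose or saline. One hour later Evans blue 50 mg/kg iv, then LTD4 intradermally on the back. Dorsal skin removed 30 min later, dye extracted and quantified. Reported as percent inhibition versus control.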

**Q.** For `O=C(/C=C/c1ccc(OCc2ccc3ccccc3n2)cc1)c1cc(-c2nn[nH]n2)ccc1O`, which inhibition in vivo at 10 mg/kg is on record?
**A.** 72%

**Q.** Which inhibition in vivo at 10 mg/kg does the source give for `O=C(O)c1cc(Cl)cc(C(=O)/C=C/c2cccc(/C=C/c3ccc4ccccc4n3)c2)c1O` here?
**A.** < 10%

**Q.** `O=C(O)c1cccc(C(=O)/C=C/c2cccc(/C=C/c3ccc4ccccc4n3)c2)c1O` was tested. Which inhibition in vivo at 10 mg/kg did it give?
**A.** < 10%

species: Cavia porcellus; assay: Inhibition of LTD4 induced contraction of guinea pig ileum; assay type: functional; conditions: not given
Method in brief: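 Male guinea pig ileum segments (2 cm), 20 mL organ bath, Tyrode's with atropine and pyrilamine (10⁻⁶ M each), 29 °C, 95% O2/5% CO2, 1.0 g resting tension, isotonic recording. Compounds in DMSO (10⁻⁵ to 3 × 10⁻⁹ M) preincubated 30 min; indomethacin 10⁻⁶ M added 10 min before 10⁻⁸ M LTD4. IC50 from percent inhibition across concentrations.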

**Q.** Which IC50 does the source give for `O=C(/C=C/c1cccc(/C=C/c2ccc3ccccc3n2)c1)c1cc(-c2nn[nH]n2)ccc1O` here?
**A.** 46 nM

**Q.** `O=C(/C=C/c1ccc(OCc2ccc3ccccc3n2)cc1)c1cc(-c2nn[nH]n2)ccc1O` was tested. Which IC50 did it give?
**A.** 240 nM

**Q.** With `O=C(O)c1cc(Cl)cc(C(=O)/C=C/c2cccc(/C=C/c3ccc4ccccc4n3)c2)c1O` as the molecule, how does the IC50 read?
**A.** 360 nM

**Q.** With `Cn1c(COc2ccc(/C=C/C(=O)c3cc(-c4nn[nH]n4)ccc3O)cc2)nc2ccccc21` as the molecule, how does the IC50 read?
**A.** 190 nM

**Q.** `O=C(/C=C/c1cccc(/C=C/c2ccc3ccccc3n2)c1)c1cc(OCc2nn[nH]n2)ccc1O` was tested. Which IC50 did it give?
**A.** 23 nM

**Q.** For `O=C(O)c1cccc(C(=O)/C=C/c2cccc(/C=C/c3ccc4ccccc4n3)c2)c1O`, which IC50 is on record?
**A.** 52 nM

species: Cavia porcellus; assay: Inhibition of ovalbumin-induced contraction (10 ng/mL) of guinea pig trachea at 10 uM; assay type: functional; conditions: not given
Method in brief: (§1)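 Ovalbumin-sensitized male Hartley guinea pigs (2 mg ip, ≥2 weeks prior). Tracheal ring strips in Krebs with 3 µM indomethacin, 37 °C, 95% O2/5% CO2, 0.5 g tension, 60 min equilibration. Drug 10 µM preincubated 30 min, then ovalbumin challenge for 20–60 min, followed by 10 µM carbachol. Antigen response expressed as percent of the carbachol contraction.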

**Q.** With `CCCc1c(OCC(O)COc2ccc3c(=O)cc(C(=O)O)oc3c2CCC)ccc(C(C)=O)c1O` (stereo not given) [FPL-55712] as the molecule, how does the Inhibition read?
**A.** 38%

**Q.** How did the Inhibition turn out when `O=C(/C=C/c1cccc(/C=C/c2ccc3ccccc3n2)c1)c1cc(OCc2nn[nH]n2)ccc1O` was run?
**A.** 0%

species: Cavia porcellus; assay: Inhibition of ovalbumin-induced contraction (10 ng/mL) of guinea pig trachea at 10 uM.; assay type: functional; conditions: not given; method in brief: as §1

**Q.** Which Inhibition does the source give for `O=C(Nc1cccc2c(=O)cc(-c3nnn[nH]3)oc12)c1ccc(OCCCCc2ccccc2)cc1` here?
**A.** 80%

**Q.** For `O=C(/C=C/c1ccc(OCc2ccc3ccccc3n2)cc1)c1cc(-c2nn[nH]n2)ccc1O`, which Inhibition is on record?
**A.** 52%

**Q.** For `O=C(O)c1cccc(C(=O)/C=C/c2cccc(/C=C/c3ccc4ccccc4n3)c2)c1O`, which Inhibition is on record?
**A.** 0%

molecular target: Cysteinyl leukotriene receptor 1 (Cavia porcellus); assay: Displacement of [3H]LTD4 from Cysteinyl leukotriene D4 receptor in guinea pig lung membranes; conditions: not given

**Q.** For `O=C(/C=C/c1cccc(/C=C/c2ccc3ccccc3n2)c1)c1cc(-c2nn[nH]n2)ccc1O`, which Kd is on record?
**A.** 21 nM

**Q.** Which Kd does the source give for `O=C(O)c1ccc(O)c(C(=O)/C=C/c2ccc(/C=C/c3ccc4ccccc4n3)cc2)c1` here?
**A.** 585 nM

**Q.** Which Kd does the source give for `O=C(O)c1cc(Cl)cc(C(=O)/C=C/c2ccc(OCc3ccc4ccccc4n3)cc2)c1O` here?
**A.** 732 nM

**Q.** With `N#Cc1ccc(O)c(C(=O)/C=C/c2ccc(OCc3ccc4ccccc4n3)cc2)c1` as the molecule, how does the Kd read?
**A.** 4310 nM

**Q.** `O=C(/C=C/c1ccc(/C=C/c2ccc3ccc(Cl)cc3n2)cc1)c1cc(-c2nn[nH]n2)ccc1O` was tested. Which Kd did it give?
**A.** 239 nM

**Q.** For `O=C(O)c1cc(Br)cc(C(=O)/C=C/c2ccc(OCc3ccc4ccccc4n3)cc2)c1O`, which Kd is on record?
**A.** 2100 nM

**Q.** For `CCOCCn1c(COc2ccc(/C=C/C(=O)c3ccc(C(=O)O)cc3O)cc2)nc2ccccc21`, which Kd is on record?
**A.** 62400 nM

**Q.** For `O=C(O)COc1ccc(O)c(C(=O)/C=C/c2cccc(/C=C/c3ccc4ccccc4n3)c2)c1`, which Kd is on record?
**A.** 175 nM

**Q.** How did the Kd turn out when `O=C(/C=C/c1cccc(OCc2ccc3ccccc3n2)c1)c1cc(-c2nn[nH]n2)ccc1O` was run?
**A.** 209 nM

**Q.** With `O=C(O)c1ccc(C(=O)/C=C/c2ccc(OCc3ccc4ccccc4n3)cc2)c(O)c1` as the molecule, how does the Kd read?
**A.** 1210 nM

**Q.** With `O=C(/C=C/c1ccc(OCc2nccs2)cc1)c1cc(-c2nn[nH]n2)ccc1O` as the molecule, how does the Kd read?
**A.** 233 nM

**Q.** With `O=C(/C=C/c1cccc(/C=C/c2ccc3ccccc3n2)c1)c1cc(Cl)cc(-c2nn[nH]n2)c1O` as the molecule, how does the Kd read?
**A.** 828 nM

**Q.** `O=C(O)c1cc(F)cc(C(=O)/C=C/c2ccc(OCc3ccc4ccccc4n3)cc2)c1O` was tested. Which Kd did it give?
**A.** 396 nM

**Q.** For `O=C(O)c1ccc(O)c(C(=O)/C=C/c2ccc3ccccc3n2)c1`, which Kd is on record?
**A.** 11100 nM

**Q.** With `N#Cc1cc(Cl)cc(C(=O)/C=C/c2cccc(/C=C/c3ccc4ccccc4n3)c2)c1O` as the molecule, how does the Kd read?
**A.** 449 nM

**Q.** Which Kd does the source give for `O=C(O)COc1ccc(C(=O)/C=C/c2cccc(/C=C/c3ccc4ccccc4n3)c2)c(O)c1` here?
**A.** 204 nM

**Q.** How did the Kd turn out when `CC(C)(C)c1cc(C(=O)O)c(O)c(C(=O)/C=C/c2cccc(/C=C/c3ccc4ccccc4n3)c2)c1` was run?
**A.** 208 nM

**Q.** For `O=C(O)c1cccc(C(=O)/C=C/c2cccc(/C=C/c3ccc4ccccc4n3)c2)c1O`, which Kd is on record?
**A.** 26 nM

**Q.** For `CCOCCn1c(COc2ccc(/C=C/C(=O)c3cc(-c4nn[nH]n4)ccc3O)cc2)nc2ccccc21`, which Kd is on record?
**A.** 527 nM

**Q.** Which Kd does the source give for `O=C(/C=C/c1ccc(OCc2ccc3ccc(Cl)cc3n2)cc1)c1cc(-c2nn[nH]n2)ccc1O` here?
**A.** 196 nM

**Q.** With `COc1ccc(C(=O)O)cc1C(=O)/C=C/c1ccc(OCc2ccc3ccccc3n2)cc1` as the molecule, how does the Kd read?
**A.** 188 nM

**Q.** For `O=C(O)c1cc(Br)cc(C(=O)/C=C/c2cccc(OCc3ccc4ccccc4n3)c2)c1O`, which Kd is on record?
**A.** 205 nM

**Q.** `O=C(O)c1cc(Br)cc2c(=O)cc(-c3ccc4ccccc4n3)oc12` was tested. Which Kd did it give?
**A.** 14800 nM

**Q.** `O=C(O)c1ccc(C(=O)/C=C/c2cccc(OCc3ccc4ccccc4n3)c2)c(O)c1` was tested. Which Kd did it give?
**A.** 928 nM

**Q.** For `O=C(O)c1cc(F)cc(C(=O)/C=C/c2cccc(/C=C/c3ccc4ccccc4n3)c2)c1O`, which Kd is on record?
**A.** 140 nM

**Q.** `CCOCCn1c(COc2cccc(/C=C/C(=O)c3cc(-c4nn[nH]n4)ccc3O)c2)nc2ccccc21` was tested. Which Kd did it give?
**A.** 8850 nM

**Q.** With `O=C(/C=C/c1cccc(OCc2ccc3ccccc3c2)c1)c1cc(-c2nn[nH]n2)ccc1O` as the molecule, how does the Kd read?
**A.** 19200 nM

**Q.** With `COC(=O)c1ccc(OC)c(C(=O)/C=C/c2ccc(OCc3ccc4ccccc4n3)cc2)c1` as the molecule, how does the Kd read?
**A.** 357 nM

**Q.** With `O=C(O)c1cccc(C(=O)/C=C/c2ccc(OCc3ccc4ccccc4n3)cc2)c1O` as the molecule, how does the Kd read?
**A.** 307 nM

**Q.** Which Kd does the source give for `CCOCCn1c(COc2cccc(/C=C/C(=O)c3cc(Cl)cc(C(=O)O)c3O)c2)nc2ccccc21` here?
**A.** 10500 nM

**Q.** `O=C(O)c1cccc(C(=O)/C=C/c2ccc(/C=C/c3ccc4ccccc4n3)cc2)c1O` was tested. Which Kd did it give?
**A.** 200 nM
